This note sets out measurements from ChEMBL document CHEMBL1135464, “3-Aryl-2-quinolone derivatives: synthesis and characterization of in vitro and in vivo antitumor effects with emphasis on a new therapeutical target connected with cell migration” (J Med Chem, 2002).

Each structure is given as a SMILES string.

In data set [1] the test system is A-427. The experiment in a line: Cytotoxicity against A-427 nonsmall lung cell line using MTT colorimetric assay; NE is no effect at 1x 10 E-5. The class given is functional, cell-based, Homo sapiens. In short, it runs like this: (§1)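 Human tumour lines from ATCC were grown at 37 °C in sealed dishes in MEM with 5% FCS. Cells were seeded at 40000 cells/mL in 96-well plates and left 24 h to plate. Each drug was then tested at six concentrations from 10^-5 to 10^-9 M. Growth was read by colorimetric MTT assay.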
On the technique in general: Tetrazolium assays rely on reduction of a dye to a coloured formazan, in cell work by metabolically active cells.

For data set [2], the system named is A 172. Nature of the data set: Cytotoxicity against A-172 glioblastomas using MTT colorimetric assay; NE is no effect at 1x 10 E-5. Format: functional, cell-based, Homo sapiens. In short, it runs like this: as §1
A short description of data set [3]: Evaluated in vivo for maximum tolerated dose and found to be nontoxic. Format: ADME, organism-based.
Data set [4] deals with HCT-15. The experiment in a line: Cytotoxicity against HCT-15 colon cell line using MTT colorimetric assay a; NE is no effect at 1x 10 E-5. The class given is functional, cell-based, Homo sapiens. In short, it runs like this: as §1
The test system of data set [5] is J82. The experiment in a line: Cytotoxicity against J82 bladder cell lines using MTT colorimetric assay; NE is no effect at 1x 10 E-5. Format: functional, cell-based, Homo sapiens. In short, it runs like this: as §1
The test system of data set [6] is LoVo. Nature of the data set: Cytotoxicity against LoVo colon cell line using MTT colorimetric assay; NE is no effect at 1x 10 E-5. Format: functional, cell-based, Homo sapiens. In short, it runs like this: as §1
Data set [7] relates to MCF7. Nature of the data set: Cytotoxicity against Breast cancer cell line MCF-7 using MTT colorimetric assay; NE is no effect at 1x 10 E-5. The class given is functional, cell-based, Homo sapiens. In short, it runs like this: as §1
For data set [8], the system named is PC-3. The experiment in a line: Cytotoxicity against prostate cell line PC-3 using MTT colorimetric assay; NE is no effect at 1x 10 E-5. Format: functional, cell-based, Homo sapiens. In short, it runs like this:
as §1

The test system of data set [9] is T-24. Nature of the data set: Cytotoxicity against T24 bladder cell lines using MTT colorimetric assay; NE is no effect at 1x 10 E-5. The class given is functional, cell-based, Homo sapiens. In short, it runs like this:
as §1

The subject of data set [10] is U373 MG. Nature of the data set: Cytotoxicity against U-373 MG glioblastomas using MTT colorimetric assay; NE is no effect at 1x 10 E-5. Format: functional, cell-based, Homo sapiens. To be noted: u-373mg atcc. In short, it runs like this:
as §1

Data set [11] relates to T47D. Nature of the data set: Cytotoxicity against Breast cancer cell line T-47D using MTT colorimetric assay at 1x 10 E-5; NE is no effect at 1x 10 E-5. The class given is functional, cell-based, Homo sapiens. In short, it runs like this:
as §1

Data set [12] relates to U-87 MG. Nature of the data set: Cytotoxicity against U-87 MG glioblastomas using MTT colorimetric assay; NE is no effect at 1x 10 E-5. Format: functional, cell-based, Homo sapiens. To be noted: u-87mg atcc. In short, it runs like this:
as §1

For data set [13], the system named is A549. Nature of the data set: Cytotoxicity against A549 nonsmall lung cell line using MTT colorimetric assay; NE is no effect at 1x 10 E-5. Format: functional, cell-based, Homo sapiens. In short, it runs like this:
as §1

Data set [14] has as its system A-427. Nature of the data set: Cytotoxicity against A-427 nonsmall lung cell line using MTT colorimetric assay. The class given is functional, cell-based. The conditions noted are these: Homo sapiens. In short, it runs like this: as §1
Data set [15] concerns A549. Nature of the data set: Cytotoxicity against A549 nonsmall lung cell line using MTT colorimetric assay. The conditions noted are these: Homo sapiens. Format: functional, cell-based. In short, it runs like this: as §1
The subject of data set [16] is A 172. The experiment in a line: Cytotoxicity against A-172 glioblastomas using MTT colorimetric assay. The conditions noted are these: Homo sapiens. Format: functional, cell-based. In short, it runs like this:
as §1

For data set [17], the system named is HCT-15. The experiment in a line: Cytotoxicity against HCT-15 colon cell line using MTT colorimetric assay. Format: functional, cell-based. To be noted: Homo sapiens. In short, it runs like this: as §1
For data set [18], the system named is J82. The experiment in a line: Cytotoxicity against J82 bladder cell lines using MTT colorimetric assay. Format: functional, cell-based. To be noted: Homo sapiens. In short, it runs like this: as §1
The subject of data set [19] is LoVo. The experiment in a line: Cytotoxicity measured on LoVo colon cell line using MTT colorimetric assay. To be noted: Homo sapiens. The class given is functional, cell-based. In short, it runs like this: as §1
The test system of data set [20] is PC-3. The experiment in a line: Cytotoxicity against prostate cell line PC-3 using MTT colorimetric assay. The class given is functional, cell-based. The conditions noted are these: Homo sapiens. In short, it runs like this:
as §1

Data set [21] has as its system T47D. The experiment in a line: Cytotoxicity against Breast cancer cell line T-47D using MTT colorimetric assay. Format: functional, cell-based. The conditions noted are these: Homo sapiens. In short, it runs like this: as §1
Data set [22] relates to T-24. Nature of the data set: Cytotoxicity against T24 bladder cell lines using MTT colorimetric assay. The class given is functional, cell-based. The conditions noted are these: Homo sapiens. In short, it runs like this: as §1
Data set [23] concerns U373 MG. The experiment in a line: Cytotoxicity against U-373 MG glioblastomas using MTT colorimetric assay. Format: functional, cell-based, U-373MG ATCC. To be noted: Homo sapiens. In short, it runs like this:
as §1

The subject of data set [24] is U-87 MG. The experiment in a line: Cytotoxicity against U-87 MG glioblastomas using MTT colorimetric assay. Format: functional, cell-based, U-87MG ATCC. To be noted: Homo sapiens. In short, it runs like this:
as §1

For data set [25], the system named is MCF7. The experiment in a line: Cytotoxicity against Breast cancer cell line MCF-7 using MTT colorimetric assay. Format: functional, cell-based. To be noted: Homo sapiens. In short, it runs like this: as §1
Data set [26] deals with Mus musculus. Nature of the data set: Evaluated in vivo for maximum tolerated dose (MTD/4) with Doxorubicin (DOX) using MXT mouse mammary adenocarcinoma model. Format: functional. In short, it runs like this:
(§2)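 MXT-HS hormone-sensitive mammary adenocarcinoma maintained by monthly s.c. transplantation in 6-week-old female B6D2F1 mice. Doses are set as fractions of the MTD. Drugs given i.p.; ETO and DOX 9 times, the quinolone 20 times. Nine mice per group. Tumor area (mm2) is the product of the two largest perpendicular caliper diameters, measured weekly. Mean ± SEM; Mann-Whitney test.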

Data set [27] has as its system Mus musculus. The experiment in a line: Evaluated in vivo for maximum tolerated dose (MTD/2) with Doxorubicin (DOX) using MXT mouse mammary adenocarcinoma model. The class given is functional. In short, it runs like this: as §2
Data set [28] concerns Mus musculus. Nature of the data set: Evaluated in vivo for maximum tolerated dose (MTD/4) using MXT mouse mammary adenocarcinoma model.
Data set [29] has as its system HCT-15. Nature of the data set: Cytotoxicity against HCT-15 colon cell line using MTT colorimetric assay; NE is no effect at 1x 10 E-5. Format: functional, cell-based, Homo sapiens. In short, it runs like this: as §1
Data set [30] relates to T47D. Nature of the data set: Cytotoxicity against Breast cancer cell line T-47D using MTT colorimetric assay; NE is no effect at 1x 10 E-5. The class given is functional, cell-based, Homo sapiens. In short, it runs like this:
as §1

With `COc1ccc(-c2cc3c(OC)cc(OC)cc3n(CCC(=O)O)c2=O)cc1`, the IC50 result with A-427 [1], in the data set on A 172 [2], in the data set with HCT-15 [4], in the data set with J82 [5], with LoVo [6] and in the data set on MCF7 [7] was “No effect” each time. The half-maximal inhibitory concentration (IC50) entry in the data set with PC-3 [8], in the data set with T-24 [9], in the data set on U373 MG [10], in the data set on T47D [11], in the data set with U-87 MG [12] and with A549 [13] was “No effect” throughout. For the same molecule, in data set [3], the MTD – broadly, the largest dose that counted as tolerated – was determined as 160 mg/kg.
As to `COc1ccc(-c2cc3c(OC)cc(OC)cc3n(CC(=O)O)c2=O)cc1`, the IC50 in the data set with A-427 [14], in the data set with A549 [15], in the data set on A 172 [16], in the data set with HCT-15 [17], in the data set with J82 [18] and in the data set with LoVo [19] was > 10 µM in each case. The IC50 in the data set with PC-3 [20], in the data set on T47D [21], in the data set on T-24 [22], with U373 MG [23], with U-87 MG [24] and in the data set with MCF7 [25] was > 10 µM each time. The molecule further showed a maximal tolerated dose (MTD) in [3] of 160 mg/kg.
`COc1ccc(-c2cc3c(OC)cc(OC)cc3n(CCCC#N)c2=O)cc1`: the IC50 with A-427 [14], with A549 [15], in the data set with A 172 [16], in the data set on HCT-15 [17], in the data set on J82 [18] and in the data set with LoVo [19] was > 10 µM throughout. Besides, the IC50 in the data set on PC-3 [20], in the data set with T47D [21], with T-24 [22], with U373 MG [23], with U-87 MG [24] and with MCF7 [25] was > 10 µM each time. The MTD in data set [3] came out at 160 mg/kg.
For `COc1ccc(-c2cc3c(OC)cc(OC)cc3n(CCc3nnn[nH]3)c2=O)cc1`, the half-inhibitory concentration (IC50) with A-427 [14], in the data set with A549 [15], with A 172 [16], in the data set on HCT-15 [17], in the data set with J82 [18] and in the data set on LoVo [19] was > 10 µM in each case. Moreover, the IC50 in the data set on PC-3 [20], in the data set with T47D [21], in the data set on T-24 [22], in the data set on U373 MG [23], in the data set on U-87 MG [24] and in the data set on MCF7 [25] was > 10 µM throughout. Also, in data set [3], the MTD stood at 160 mg/kg. Further, the MTD/4 with Mus musculus [26] worked out at 40 mg/kg. The MTD/2 in the data set on Mus musculus [27] came out at 80 mg/kg. This molecule also yielded an MTD/8 in the data set with Mus musculus [28] of 20 mg/kg.
As for `COc1cc(OC)c2cc(-c3ccccc3)c(O)nc2c1`, the IC50 in the data set on A-427 [14], in the data set on A549 [15], with A 172 [16], in the data set on HCT-15 [17], in the data set on J82 [18] and with LoVo [19] was > 10 µM throughout. Moreover, the IC50 in the data set with PC-3 [20], in the data set on T47D [21], with T-24 [22], in the data set with U373 MG [23], in the data set with U-87 MG [24] and in the data set with MCF7 [25] was > 10 µM in each case. Moreover, the MTD in [3] came out at 160 mg/kg.
Consider `COc1ccc(-c2cc3c(OC)cc(OC)cc3n(CCCN(C)C)c2=O)cc1`, for which the half-maximal inhibitory concentration (IC50) entry in the data set on A-427 [1], with A 172 [2], in the data set with HCT-15 [29], with J82 [5], in the data set on LoVo [6] and in the data set with MCF7 [7] was “No effect” in each case. The half-inhibitory concentration (IC50) entry in the data set on PC-3 [8], in the data set on T-24 [9], in the data set on U373 MG [10], in the data set on T47D [30], in the data set on U-87 MG [12] and in the data set with A549 [13] was “No effect” in each case. Moreover, the maximal tolerated dose (MTD) in data set [3] worked out at 160 mg/kg.
For `COc1ccc(-c2cc3c(OC)cc(OC)cc3n(CCN(C)C)c2=O)cc1`, the half-inhibitory concentration (IC50) in the data set with A-427 [14], with A549 [15], with A 172 [16], in the data set with HCT-15 [17], in the data set on J82 [18] and in the data set with LoVo [19] was > 10 µM in each case. For the same molecule, the IC50 in the data set with PC-3 [20], in the data set with T47D [21], in the data set on T-24 [22], with U373 MG [23], with U-87 MG [24] and in the data set with MCF7 [25] was > 10 µM each time. Besides, in data set [3], the MTD is 160 mg/kg.
